Assay results as given in ChEMBL document CHEMBL1781958, “Discovery of pyridone-containing imidazolines as potent and selective inhibitors of neuropeptide Y Y5 receptor” (Bioorg Med Chem, 2009).

Tests used:
[1] = Drug level in anesthetized Sprague-Dawley rat plasma at 5 mg/kg, iv after 3 mins; format: ADME, organism-based; design: dose 5 mg/kg, route intravenous
In short: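 Male SD rats under inactin (100 mg/kg). Femoral artery catheter for pressure, femoral vein for dosing, left ventricular catheter via the carotid for LVP; LV dp/dt_max derived from LVP. Vehicle (60% propylene glycol/water, 1 mL/kg) given first, compound 45 min later. Values are % change from baseline at 3 min after 5 mg/kg iv, with blood drawn at 3 min; n = 2–3.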

[2] = Bioavailability in Sprague-Dawley rat at 3 mg/kg, po and 1 mg/kg, iv; format: ADME, organism-based; settings: in vivo
In short: (§1)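 PK in rats (oral 3 mg/kg, iv 1 mg/kg) and rhesus monkeys (oral 1 mg/kg, iv 0.3 mg/kg); values are means of n = 3.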

Brain [3] = assay: Drug level in Sprague-Dawley rat brain at 10 mg/kg, po after 2 hrs; format: ADME, organism-based; design: dose 10 mg/kg, route oral; settings: in vivo
In short: (§2)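 SD rats dosed orally at 10 mg/kg; brain (nmol/g) and plasma levels measured 2 h later.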

[4] = Drug level in mdr1a expressing wild type CF1 mouse plasma at 10 mg/kg, po after 2 hrs; format: ADME, organism-based; design: dose 10 mg/kg, route oral
In short: (§3)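 CF-1 mice, mdr1a (−/−) and (+/+), dosed orally at 10 mg/kg; brain and plasma concentrations taken 2 h after dosing; mean of n = 3.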

[5] = Drug level in mdr1a deficient CF1 mouse plasma at 10 mg/kg, po after 2 hrs; format: ADME, organism-based; design: dose 10 mg/kg, route oral; in short: as §3
[6] = Cmax in rhesus monkey at 1 mg/kg, po and 0.3 mg/kg, iv; format: ADME, organism-based, Macaca mulatta; settings: in vivo; in short: as §1
[7] = Drug level in anesthetized Beagle dog plasma at 1 mg/kg, iv infused over 10 mins measured immediately after end of dosing; format: ADME, organism-based, Canis lupus familiaris; design: dose 1 mg/kg, route intravenous
In short: (§4)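 Dogs were anesthetized and, after surgery, stabilized at least 1 h before baseline readings. Doses of 1, 2 and 5 mg/kg were infused iv over 10 min each (cumulative 1, 3, 8 mg/kg). QTc, MAP, LVSP, CO, HR and LV dp/dt_max were read at 0, 10 and 20 min as maximum % change from baseline. Plasma was sampled at the end of each dosing period; n = 3.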

[8] = Ratio of drug level in brain to plasma in mdr1a expressing wild type CF1 mouse at 10 mg/kg, po after 2 hrs; format: ADME, organism-based; design: dose 10 mg/kg, route oral; settings: read-out: BPR
In short: (§5)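 P-gp-deficient mdr1a (−/−) and wild-type mdr1a (+/+) CF-1 mice were dosed orally at 10 mg/kg. Brain (nmol/g) and plasma levels were taken 2 h post-dose, n = 3. The ratio was calculated from the mean values.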

Brain [9] = assay: Drug level in mdr1a expressing wild type CF1 mouse brain at 10 mg/kg, po after 2 hrs; format: ADME, organism-based; design: dose 10 mg/kg, route oral; settings: in vivo; in short: as §3
[10] = Volume of distribution at steady state in Sprague-Dawley rat at 3 mg/kg, po and 1 mg/kg, iv; format: ADME, organism-based; settings: in vivo, read-out: Vdss
In short: (§6)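 Pharmacokinetic parameters are the mean of n = 3 animals. Rats were dosed 1 mg/kg iv and 3 mg/kg po; rhesus monkeys 0.3 mg/kg iv and 1 mg/kg po.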

[11] = Cmax in Sprague-Dawley rat at 3 mg/kg, po and 1 mg/kg, iv; format: ADME, organism-based; settings: in vivo; in short: as §1
[12] = Bioavailability in rhesus monkey at 1 mg/kg, po and 0.3 mg/kg, iv; format: ADME, organism-based, Macaca mulatta; settings: in vivo
[13] = AUC (0 to infinity) in Sprague-Dawley rat at 3 mg/kg, po; format: ADME, organism-based; design: time infinity, dose 3 mg/kg, route oral; settings: plasma; in short: as §1
[14] = Drug level in anesthetized Beagle dog plasma at 2 mg/kg, iv infused over 10 mins measured immediately after end of dosing; format: ADME, organism-based, Canis lupus familiaris; design: dose 2 mg/kg, route intravenous; in short: as §4
Brain [15] = assay: Drug level in mdr1a deficient CF1 mouse brain at 10 mg/kg, po after 2 hrs; format: ADME, organism-based; design: dose 10 mg/kg, route oral; settings: in vivo; in short: as §3
[16] = Drug level in Sprague-Dawley rat plasma at 10 mg/kg, po after 2 hrs; format: ADME, organism-based; design: dose 10 mg/kg, route oral; in short: as §2
[17] = Drug level in anesthetized Beagle dog plasma at 5 mg/kg, iv infused over 10 mins measured immediately after end of dosing; format: ADME, organism-based, Canis lupus familiaris; design: dose 5 mg/kg, route intravenous; in short: as §4
[18] = Ratio of drug level in brain to plasma of Sprague-Dawley rat at 10 mg/kg, po after 2 hrs; format: ADME, organism-based; design: dose 10 mg/kg, route oral; settings: read-out: BPR
In short: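 Sprague-Dawley rats were dosed orally at 10 mg/kg. Brain (nmol/g) and plasma concentrations were measured 2 h later, and the brain-to-plasma ratio was taken from these.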

[19] = Volume of distribution at steady state in rhesus monkey at 1 mg/kg, po and 0.3 mg/kg, iv; format: ADME, organism-based, Macaca mulatta; settings: in vivo, read-out: Vdss; in short: as §6
[20] = AUC (0 to infinity) in rhesus monkey at 1 mg/kg, po; format: ADME, organism-based, Macaca mulatta; design: time infinity, dose 1 mg/kg, route oral; settings: plasma; in short: as §1
[21] = Ratio of drug level in brain to plasma in mdr1a deficient CF1 mouse at 10 mg/kg, po after 2 hrs; format: ADME, organism-based; design: dose 10 mg/kg, route oral; settings: read-out: BPR; in short: as §5

C[C@@H]1NC(c2cccc(S(N)(=O)=O)c2)=N[C@@]1(c1ccc(F)cc1)c1ccc(F)nc1
concentration at 0.05 h [1]: 4.9 µM

C[C@@H]1NC(c2cccc(=O)[nH]2)=N[C@@]1(c1ccc(F)cc1)c1ccc(F)nc1
concentration at 0.05 h [1]: 5.3 µM

C[C@@H]1NC(c2ccc(=O)n(C(F)F)c2)=N[C@@]1(c1ccc(F)cc1)c1ccc(F)nc1
bioavailability [2]: 92% | Drug uptake (Brain [3]): 0.91 nmol/g | concentration at 2 h [4]: 8.36 µM | concentration at 2 h [5]: 7.01 µM | Cmax [6]: 0.64 µM | concentration at 10 min [7]: 7.7 µM | Kp at 2 h [8]: 0.48 | Drug uptake (Brain [9]): 4 nmol/g | Vd [10]: 2.6 L/kg | Cmax [11]: 1.1 µM | bioavailability [12]: 92% | AUC(0-inf) [13]: 4.8 µM·h | concentration at 10 min [14]: 14.3 µM | Drug uptake (Brain [15]): 14.8 nmol/g | concentration at 2 h [16]: 2.2 µM | concentration at 10 min [17]: 26.9 µM | Kp at 2 h [18]: 0.42 | Vd [19]: 3.8 L/kg | AUC(0-inf) [20]: 11 µM·h | Kp at 2 h [21]: 2.05

C[C@@H]1NC(c2cc(C#N)ccn2)=N[C@@]1(c1ccc(F)cc1)c1ccc(F)nc1
concentration at 0.05 h [1]: 6.3 µM

C[C@@H]1NC(c2cccc(O)n2)=NC1(c1ccc(F)cc1)c1ccc(F)cc1
concentration at 0.05 h [1]: 2.6 µM

C[C@@H]1NC(c2cnccn2)=N[C@@]1(c1ccc(F)cc1)c1ccc(F)nc1
concentration at 0.05 h [1]: 5.1 µM

C[C@@H]1NC(c2ccnc(C#N)c2)=N[C@@]1(c1ccc(F)cc1)c1ccc(F)nc1
concentration at 0.05 h [1]: 4.3 µM
